UBC9 SUMO inh = inhibitors of in vitro SUMOylation cascade, primary screen, biochemical, HTRF, uHTS. HTRF SUMOylation assay, SAE1/SAE2 + UBC9. 0.36% of 290,000 active. inhibition, % at 35 µM. SUMO-conjugating enzyme UBC9 (Homo sapiens), P63279; in the data active = inhibition above about 50%, passing the limit was not always enough
Target sequence (P63279 whole entry, looked up): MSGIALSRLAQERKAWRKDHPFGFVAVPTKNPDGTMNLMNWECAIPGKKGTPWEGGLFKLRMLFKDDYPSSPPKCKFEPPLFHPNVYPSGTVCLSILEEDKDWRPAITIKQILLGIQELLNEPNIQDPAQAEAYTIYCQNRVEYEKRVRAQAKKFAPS
core dimer inh = inhibitors of HCV core protein dimerization, primary screen, biochemical, TR-FRET, high-throughput; TR-FRET GST/Flag-core106 dimerization, 1536-well; inhibition, % at 5 µM; 0.33% of 300,000 active; AID 1899, 2009;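 active = inhibition above the mean of all tested compounds plus 3 SD, set per screening campaign, cut at about 45% in these data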
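assay system = GST-tagged and Flag-tagged HCV core protein residues 1-106 | controls = unlabelled core106 and no-GST-core106 wells | incubation = compound-protein-antibody incubation 4 h at 22.5 °C | probe or stimulus = Eu donor and XL665 acceptor anti-tag antibodies | read-out = % inhibition based on acceptor/donor emission ratio | signal = TR-FRET 671 and 617 nm emission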
IMP-1 inh-1 = IMP-1 metallo-beta-lactamase inhibitors, primary screen, biochemical, epi-absorbance readout, Pseudomonas aeruginosa enzyme; AID 1556, 2009; metallo-beta-lactamase IMP-1 (Pseudomonas aeruginosa); inhibition, % at 5.6 µM; purified IMP-1, nitrocefin hydrolysis, epi-absorbance fluorescence; 0.45% of 290,000 active;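 active = inhibition above the mean plus 3 SD of all compounds in the same screening run, cut at about 4.5% in these data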
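system = purified recombinant IMP-1 beta-lactamase | amount = 0.2 nM IMP-1, as dispensed | medium = HEPES buffer pH 7.1 with ZnSO4 and Brij 35 | times = 25 °C, 15 min preincubation, 25 min reaction | detection = plate fluorescence quenching by hydrolysis product, ex 480/em 530 nm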
VIM-2 inhibitor = VIM-2 metallo-beta-lactamase inhibitors, primary screen, biochemical, epi-absorbance readout, Pseudomonas aeruginosa enzyme | AID 1527, 2009 | inhibition, % at 5.6 µM | 0.89% of 290,000 active | purified VIM-2, nitrocefin hydrolysis, epi-absorbance fluorescence;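 active = inhibition above the mean of all tested compounds plus 3 SD, cutoff set per screening run, cut at about 7.5% in these data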;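 also: red hydrolysis product quenches plate fluorescence so inhibitors raise well fluorescence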
PHOSPHO1 block = PubChem AID 1565; Phosphoethanolamine/phosphocholine phosphatase (Homo sapiens), Q8TCT1; recombinant PHOSPHO1, absorbance phosphatase assay; inhibition, % at 13.3 µM; 1.1% of 290,000 active; in the data active = inhibition above about 60%
Target sequence (Q8TCT1 whole entry, looked up): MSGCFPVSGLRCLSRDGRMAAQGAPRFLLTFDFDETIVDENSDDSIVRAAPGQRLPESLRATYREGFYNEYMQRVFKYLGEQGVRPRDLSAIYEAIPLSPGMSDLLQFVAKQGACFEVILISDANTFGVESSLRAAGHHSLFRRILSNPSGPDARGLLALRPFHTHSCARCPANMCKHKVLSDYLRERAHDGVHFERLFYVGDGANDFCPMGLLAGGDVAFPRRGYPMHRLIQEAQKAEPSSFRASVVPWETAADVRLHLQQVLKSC
HCV NS3 hel inh = inhibitors of HCV NS3 helicase, primary screen, biochemical, Cy5 molecular beacon fluorescence; Hepatitis C virus NS3 helicase; NS3 helicase DNA unwinding; inhibition, % at 10.9 µM; 0.56% of 290,000 active; AID 1800, 2009;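 active = inhibition above the mean of all tested compounds plus 3 SD, set per campaign, cut at about 35% in these data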
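Test system: hepatitis C virus NS3 helicase domain fragment enzyme. Also added: annealed dual-labelled DNA beacon duplex, ATP-started. Timing: 60 min unwinding reaction at 25 °C after ATP addition. Technique: Cy5 fluorescence. Measure: % inhibition of unwinding.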
IMP-1 inh-2 = IMP-1 metallo-beta-lactamase inhibitors, confirmation, selectivity assay for selective VIM-2 inhibitor project, biochemical, epi-absorbance readout, triplicate; shares compounds with VIM-2 inhibitor; purified IMP-1, nitrocefin hydrolysis, epi-absorbance fluorescence; inhibition, % at 5.6 µM; 1,300 tested, under 10 active; call rule not given here
VIM-2 FRET ctr = VIM-2 inhibitors in FRET format, confirmation, artefact control for selective VIM-2 inhibitor project, biochemical, epi-absorbance artifact exclusion | shares compounds with VIM-2 inhibitor | purified VIM-2, CCF2 FRET substrate hydrolysis | inhibition, % at 5.6 µM | 23% of 1,300 active | AID 1857, 2009;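 active = inhibition above the mean of all tested compounds plus 3 SD, cut at about 19% in these data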
TEM-1 inh = TEM-1 serine beta-lactamase inhibitors, counter-screen for VIM-2 inhibitor project, biochemical, epi-absorbance, HTS; shares compounds with VIM-2 inhibitor; 3% of 1,300 active; inhibition, % at 5.6 µM; Purified TEM-1, nitrocefin hydrolysis, epi-absorbance fluorescence; AID 1866, 2009;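 active = inhibition above that campaign's mean inhibition plus 3 SD, cut at about 0.46% in these data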
Target sequence (P62593 whole entry, looked up): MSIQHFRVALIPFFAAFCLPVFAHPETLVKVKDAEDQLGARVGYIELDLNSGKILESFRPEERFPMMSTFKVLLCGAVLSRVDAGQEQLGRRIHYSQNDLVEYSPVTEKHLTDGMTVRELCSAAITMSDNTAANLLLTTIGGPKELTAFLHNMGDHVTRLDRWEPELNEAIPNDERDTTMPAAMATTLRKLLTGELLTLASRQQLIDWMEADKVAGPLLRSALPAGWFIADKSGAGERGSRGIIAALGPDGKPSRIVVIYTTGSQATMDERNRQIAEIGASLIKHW
VIM-2 inh conf = VIM-2 metallo-beta-lactamase inhibitors, confirmation, biochemical, epi-absorbance, hits shared with IMP-1 screen | inhibition, % at 5.6 µM | shares compounds with VIM-2 inhibitor | AID 2187, 2009 | 96% of 1,300 active | purified VIM-2, nitrocefin hydrolysis;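 active = inhibition of the VIM-2 beta-lactamase enzyme above about 11% from the earlier first-round screen, limit read from the data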
Large screens that a line does not name were inactive (follow-up assays come after a bar, where shown). In the library only some 3.1% were active in any assay of this set; here they are far more common.

O=C(NCCCN1CCc2ccccc2C1)Nc1ccc(Br)cc1	none
Nc1nc(Nc2ccccc2F)nc(NCCO)c1[N+](=O)[O-]	none
COCCCn1c(=O)c2sccc2n2c(CCCC(=O)N(C)Cc3ccco3)nnc12	none
CN(C)CCCNc1c2c(nc3cc(-c4cccc(F)c4)nn13)CCC2	VIM-2 inhibitor 13 | IMP-1 inh-2 inactive | VIM-2 FRET ctr inactive | TEM-1 inh inactive | VIM-2 inh conf 27
CCOc1ccc(/C=N/NC(=O)c2cc(-c3ccco3)nc3ccccc23)cc1	none
CC(=O)N1CCN(c2ccc(Nc3ncnc4c3oc3ccccc34)cc2)CC1	VIM-2 inhibitor 69 | IMP-1 inh-2 inactive | VIM-2 FRET ctr inactive | TEM-1 inh inactive | VIM-2 inh conf 82
Cc1ccc(NC(=O)c2ccco2)c(NC(=O)C2CCCO2)c1 (stereo unspecified)	none
CCOC(=O)c1c(-c2ccc(-c3ccccc3)cc2)csc1NC(=O)CNCCN(C)C	VIM-2 inhibitor 17 | IMP-1 inh-2 inactive | VIM-2 FRET ctr inactive | TEM-1 inh inactive | VIM-2 inh conf 27
COC(=O)Cc1cc(=O)n2c(nc3ccccc32)[nH]1	none (no result: UBC9 SUMO inh, PHOSPHO1 block)
Cc1cc(C)c2c(n1)nn1c(NCCCN(C)C)cc(C)nc21	VIM-2 inhibitor 19 | IMP-1 inh-2 inactive | VIM-2 FRET ctr inactive | TEM-1 inh inactive | VIM-2 inh conf 31
CC(C)c1ccc(/C=C/c2ccc(=O)n(C)n2)cc1	none
CCOC(=O)c1ccc2ncc(C(=O)OCC)c(NCCCN3CCOCC3)c2c1	VIM-2 inhibitor 26 | IMP-1 inh-2 inactive | VIM-2 FRET ctr inactive | TEM-1 inh inactive | VIM-2 inh conf 53
O=C(CSc1nnnn1-c1ccc(F)cc1)Nc1ccccc1F	none (no result: core dimer inh)
Cc1csc(=O)n1CC(=O)OC(C)C(=O)Nc1cccc(Cl)c1 (stereo unspecified)	none (no result: UBC9 SUMO inh, IMP-1 inh-1, VIM-2 inhibitor, PHOSPHO1 block, HCV NS3 hel inh)
CN1CCN(C(=O)CSc2nc3c(c(=O)n(C)c(=O)n3C)n2C)CC1	VIM-2 inhibitor 76 | IMP-1 inh-2 inactive | VIM-2 FRET ctr inactive | TEM-1 inh inactive | VIM-2 inh conf 79
O=C(COc1cccnc1[N+](=O)[O-])N1N=C(c2ccc(Cl)cc2)CC1c1ccco1 (stereo unspecified)	none
CC(=O)NS(=O)(=O)c1ccc(NC(=O)COc2ccc(C(=O)c3ccccc3)cc2)cc1	none
Cc1cccc(-n2c(O)c(C=Nc3ccccc3-c3n[nH]c(=S)[nH]c3=O)c3ccccc3c2=O)n1	none
Cc1ccsc1-c1n[nH]c(=S)n1CC(C)C	VIM-2 inhibitor 18 | IMP-1 inh-2 inactive | VIM-2 FRET ctr 40 | TEM-1 inh inactive | VIM-2 inh conf 28
CCCc1cc(=O)oc2cc(C)cc(OCC(=O)NCCCn3ccnc3)c12	VIM-2 inhibitor 24 | IMP-1 inh-2 inactive | VIM-2 FRET ctr inactive | TEM-1 inh inactive | VIM-2 inh conf 39
CNC(=O)c1cc2c(=O)n3cccc(C)c3nc2n(C(C)C)c1=N	VIM-2 inhibitor 12 | IMP-1 inh-2 inactive | VIM-2 FRET ctr inactive | TEM-1 inh inactive | VIM-2 inh conf 26
Cc1ccc(-c2nn3c(C)nnc3c3ccccc23)cc1S(=O)(=O)N(C)CCO	VIM-2 inhibitor 21 | IMP-1 inh-2 inactive | VIM-2 FRET ctr inactive | TEM-1 inh inactive | VIM-2 inh conf 32
C=C(c1cccc2ccccc12)P(=O)(O)O	VIM-2 inhibitor 35 | IMP-1 inh-2 inactive | VIM-2 FRET ctr 62 | TEM-1 inh inactive | VIM-2 inh conf 44
Cc1c(OCC(=O)NCCN2CCOCC2)ccc2c1oc(=O)c1ccccc12	VIM-2 inhibitor 28 | IMP-1 inh-2 inactive | VIM-2 FRET ctr inactive | TEM-1 inh inactive | VIM-2 inh conf 38
O=C(O)c1ccccc1C(=O)c1cccc2ccccc12	VIM-2 inhibitor 31 | IMP-1 inh-2 inactive | VIM-2 FRET ctr 54 | TEM-1 inh inactive | VIM-2 inh conf 35
O=C(OCc1ccccc1)C1=[N+]([O-])OC(C(=O)OCc2ccccc2)C1c1c[nH]c2ccccc12 (stereo unspecified)	VIM-2 inhibitor 13 | IMP-1 inh-2 inactive | VIM-2 FRET ctr inactive | TEM-1 inh inactive | VIM-2 inh conf inactive
CCOC(=O)c1cnc2c(ccc3ccccc32)c1NCCCN(C)C	VIM-2 inhibitor 25 | IMP-1 inh-2 inactive | VIM-2 FRET ctr inactive | TEM-1 inh inactive | VIM-2 inh conf 35
Nc1ccc(O)c2c1C(=O)c1ccccc1C2=O	none
S=c1[nH]nc(-c2ccn[nH]2)n1-c1ccccc1Cl	VIM-2 inhibitor 17 | IMP-1 inh-2 inactive | VIM-2 FRET ctr 34 | TEM-1 inh inactive | VIM-2 inh conf 22
CCc1nc(Nc2ccc(N3CCN(C(C)=O)CC3)cc2)c2oc3ccccc3c2n1	VIM-2 inhibitor 82 | IMP-1 inh-2 inactive | VIM-2 FRET ctr inactive | TEM-1 inh inactive | VIM-2 inh conf 84
CCn1c(-c2nn(-c3ccccc3)ccc2=O)n[nH]c1=S	VIM-2 inhibitor 18 | IMP-1 inh-2 inactive | VIM-2 FRET ctr 34 | TEM-1 inh inactive | VIM-2 inh conf 23
NC(=O)Cn1ccc(O)c(Cc2ccc(Cl)cc2Cl)c1=O	none
O=C(CSc1cn[nH]n1)Nc1ccccc1C(=O)O	VIM-2 inhibitor 20 | IMP-1 inh-2 inactive | VIM-2 FRET ctr 40 | TEM-1 inh inactive | VIM-2 inh conf 23
CCOC(=O)c1cc(-c2ccncc2)nc2c1c(C)nn2-c1ccccn1	VIM-2 inhibitor 42 (no result: UBC9 SUMO inh, PHOSPHO1 block) | IMP-1 inh-2 inactive | VIM-2 FRET ctr inactive | TEM-1 inh inactive | VIM-2 inh conf 58
CCN1C(=O)[C@@H]2[C@@H](c3ccc(-c4ccc(C(C)=O)cc4)c(OC)c3)N3CCCC[C@@]3(C(=O)OC)[C@@H]2C1=O	none (no result: UBC9 SUMO inh, IMP-1 inh-1, VIM-2 inhibitor, PHOSPHO1 block, HCV NS3 hel inh)
COc1ccc2c(C)cc3n[nH]c(=S)n3c2c1	VIM-2 inhibitor 13, PHOSPHO1 block 67 | IMP-1 inh-2 inactive | VIM-2 FRET ctr 21 | TEM-1 inh inactive | VIM-2 inh conf 19
